We go through one compound from PMC9407455 (Proceedings of the National Academy of Sciences of the …, 2022).

SMILES strings stand for the structures.

The test system of this test is HeLa cell–derived xenografts. In words: Xenograft tumor assay. Format: in vivo, mice. The note with it: iJMJD6 25 mg/kg or JQ1 50 mg/kg alone or in combination, i.p. every other day. The method in brief: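 Female BALB/c nude mice inoculated with HeLa cells, randomized, and injected i.p. every other day with DMSO or test compound at indicated doses. Tumour growth curves and endpoint tumour weights recorded (mean ±SEM); tumour lysates immunoblotted.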

For `Cc1sc2c(c1C)C(c1ccc(Cl)cc1)=N[C@@H](CC(=O)OC(C)(C)C)c1nnc(C)n1-2` [JQ1], the tumor suppressive effect entry is given as “readily seen”.
